Laboratory results published in ChEMBL document CHEMBL4261493, “Development of novel β-carboline-based hydroxamate derivatives as HDAC inhibitors with DNA damage and apoptosis inducing abilities” (Medchemcomm, 2017).
Active and inactive are the calls of the source. No cut-off for these calls is given here.

Tested on: HepG2
Assay: Induction of apoptosis in human HepG2 cells assessed as increase in cleaved PARP expression at 5 uM after 48 hrs by Western blot analysis
Type: functional, cell-based
Conditions: not given
How it was run: (§1)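 Sub-confluent HepG2 cells incubated with or without compound (1.0–4.0 μM) or SAHA (5.0 μM) for 48 h. Lysates immunoblotted for Bax, Bcl-2, cleaved caspase-3 and PARP, with β-actin as internal control. Densitometric scanning gave levels relative to β-actin, as mean ± SD of three separate experiments.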

Row | Compound | Activity
1 | O=C(CCCCCCC(=O)Nc1ccccc1)NO [VORINOSTAT] | Active

Tested on: SMMC-7721
Assay: Antiproliferative activity against human SMMC7721 cells after 48 hrs by MTT assay
Type: functional, cell-based
Conditions: SMMC-7721, 48 h

Row | IC50 | Compound
2 | 5.25 µM | CCCCN(Cc1ccc(C(=O)NO)cc1)C(=O)c1cc2c([nH]c3ccccc32)c(-c2ccc(OC)cc2)n1
3 | > 12.5 µM | CCN(Cc1ccc(C(=O)NO)cc1)C(=O)c1cc2c([nH]c3ccccc32)c(C)n1
4 | 11.6 µM | CCCN(Cc1ccc(C(=O)NO)cc1)C(=O)c1cc2c([nH]c3ccccc32)c(C)n1
5 | > 12.5 µM | CCCCN(Cc1ccc(C(=O)NO)cc1)C(=O)c1cc2c([nH]c3ccccc32)c(C)n1
6 | 5.75 µM | CCCCN(Cc1ccc(C(=O)NO)cc1)C(=O)c1cc2c([nH]c3ccccc32)c(-c2cccc(OC)c2)n1
7 | > 12.5 µM | Cc1nc(C(=O)N(C)Cc2ccc(C(=O)NO)cc2)cc2c1[nH]c1ccccc12
8 | > 12.5 µM | CCCCN(Cc1ccc(C(=O)NO)cc1)C(=O)c1cc2c(cn1)[nH]c1ccccc12

Second part, the molecule before the results:

Row | Compound | IC50
9 | CN(Cc1ccc(C(=O)NO)cc1)C(=O)c1cc2c(cn1)[nH]c1ccccc12 | > 12.5 µM
10 | CCN(Cc1ccc(C(=O)NO)cc1)C(=O)c1cc2c(cn1)[nH]c1ccccc12 | > 12.5 µM
11 | COc1ccc(-c2nc(C(=O)N(C)Cc3ccc(C(=O)NO)cc3)cc3c2[nH]c2ccccc23)cc1 | > 12.5 µM
12 | CCCN(Cc1ccc(C(=O)NO)cc1)C(=O)c1cc2c(cn1)[nH]c1ccccc12 | > 12.5 µM
13 | CCCN(Cc1ccc(C(=O)NO)cc1)C(=O)c1cc2c([nH]c3ccccc32)c(-c2cccc(OC)c2)n1 | 4.12 µM
14 | CCN(Cc1ccc(C(=O)NO)cc1)C(=O)c1cc2c([nH]c3ccccc32)c(-c2ccc(OC)cc2)n1 | 10.3 µM

Tested on: Calf thymus DNA
Assay: Binding affinity to calf thymus DNA assessed as maximum absorption wavelength by UV-Vis spectroscopic titration method
Type: nucleic-acid assay
Conditions: Bos taurus

Row | Compound | Activity
15 | COc1ccc2c(c1)[nH]c1c(C)nccc12 [HARMINE] | 320 nm

Tested on: HepG2
Assay: Induction of apoptosis in human HepG2 cells assessed as increase in cleaved caspase3 expression at 5 uM after 48 hrs by Western blot analysis
Type: functional, cell-based
Conditions: not given
How it was run: as §1

Row | Compound | Activity
16 | O=C(CCCCCCC(=O)Nc1ccccc1)NO [VORINOSTAT] | Active

Tested on: Calf thymus DNA
Assay: Binding affinity to calf thymus DNA assessed as decrease in maximum absorption wavelength by UV-Vis spectroscopic titration method
Type: nucleic-acid assay
Conditions: Bos taurus

Row | Compound | Activity
17 | O=C(CCCCCCC(=O)Nc1ccccc1)NO [VORINOSTAT] | inactive

Molecular target: Histone deacetylase
Assay: Inhibition of HDAC in human HeLa nuclear extract using Boc-Lys(acetyl)-AMC as substrate measured after 60 mins by fluorescence assay
Type: protein assay
Conditions: not given

Row | IC50 | Compound
18 | 0.34 µM | CCCCN(Cc1ccc(C(=O)NO)cc1)C(=O)c1cc2c([nH]c3ccccc32)c(-c2ccc(OC)cc2)n1
19 | 1.75 µM | CCN(Cc1ccc(C(=O)NO)cc1)C(=O)c1cc2c([nH]c3ccccc32)c(C)n1
20 | 0.85 µM | CCCN(Cc1ccc(C(=O)NO)cc1)C(=O)c1cc2c([nH]c3ccccc32)c(C)n1
21 | 0.93 µM | CCCCN(Cc1ccc(C(=O)NO)cc1)C(=O)c1cc2c([nH]c3ccccc32)c(C)n1
22 | 0.37 µM | CCCCN(Cc1ccc(C(=O)NO)cc1)C(=O)c1cc2c([nH]c3ccccc32)c(-c2cccc(OC)c2)n1
23 | 3.06 µM | Cc1nc(C(=O)N(C)Cc2ccc(C(=O)NO)cc2)cc2c1[nH]c1ccccc12
24 | 2.69 µM | CCCCN(Cc1ccc(C(=O)NO)cc1)C(=O)c1cc2c(cn1)[nH]c1ccccc12

More lines, now with the values behind:

Row | Compound | IC50
25 | CN(Cc1ccc(C(=O)NO)cc1)C(=O)c1cc2c(cn1)[nH]c1ccccc12 | 5.63 µM
26 | CCN(Cc1ccc(C(=O)NO)cc1)C(=O)c1cc2c(cn1)[nH]c1ccccc12 | 4.78 µM
27 | COc1ccc(-c2nc(C(=O)N(C)Cc3ccc(C(=O)NO)cc3)cc3c2[nH]c2ccccc23)cc1 | 0.96 µM
28 | CCCN(Cc1ccc(C(=O)NO)cc1)C(=O)c1cc2c(cn1)[nH]c1ccccc12 | 2.82 µM
29 | CCCN(Cc1ccc(C(=O)NO)cc1)C(=O)c1cc2c([nH]c3ccccc32)c(-c2cccc(OC)c2)n1 | 0.23 µM
30 | CCN(Cc1ccc(C(=O)NO)cc1)C(=O)c1cc2c([nH]c3ccccc32)c(-c2ccc(OC)cc2)n1 | 0.83 µM
31 | COc1ccc2c(c1)[nH]c1c(C)nccc12 [HARMINE] | > 10 µM

Tested on: HepG2
Assay: Antiproliferative activity against human HepG2 cells after 48 hrs by MTT assay
Type: functional, cell-based
Conditions: HepG2, 48 h

Row | IC50 | Compound
32 | 3.37 µM | CCCCN(Cc1ccc(C(=O)NO)cc1)C(=O)c1cc2c([nH]c3ccccc32)c(-c2ccc(OC)cc2)n1
33 | > 12.5 µM | CCN(Cc1ccc(C(=O)NO)cc1)C(=O)c1cc2c([nH]c3ccccc32)c(C)n1
34 | 9.83 µM | CCCN(Cc1ccc(C(=O)NO)cc1)C(=O)c1cc2c([nH]c3ccccc32)c(C)n1
35 | 11.7 µM | CCCCN(Cc1ccc(C(=O)NO)cc1)C(=O)c1cc2c([nH]c3ccccc32)c(C)n1
36 | 5.16 µM | CCCCN(Cc1ccc(C(=O)NO)cc1)C(=O)c1cc2c([nH]c3ccccc32)c(-c2cccc(OC)c2)n1
37 | > 12.5 µM | Cc1nc(C(=O)N(C)Cc2ccc(C(=O)NO)cc2)cc2c1[nH]c1ccccc12
38 | > 12.5 µM | CCCCN(Cc1ccc(C(=O)NO)cc1)C(=O)c1cc2c(cn1)[nH]c1ccccc12

The remaining lines, values behind:

Row | Compound | IC50
39 | CN(Cc1ccc(C(=O)NO)cc1)C(=O)c1cc2c(cn1)[nH]c1ccccc12 | > 12.5 µM
40 | CCN(Cc1ccc(C(=O)NO)cc1)C(=O)c1cc2c(cn1)[nH]c1ccccc12 | > 12.5 µM
41 | COc1ccc(-c2nc(C(=O)N(C)Cc3ccc(C(=O)NO)cc3)cc3c2[nH]c2ccccc23)cc1 | 10.5 µM
42 | CCCN(Cc1ccc(C(=O)NO)cc1)C(=O)c1cc2c(cn1)[nH]c1ccccc12 | > 12.5 µM
43 | CCCN(Cc1ccc(C(=O)NO)cc1)C(=O)c1cc2c([nH]c3ccccc32)c(-c2cccc(OC)c2)n1 | 3.64 µM
44 | CCN(Cc1ccc(C(=O)NO)cc1)C(=O)c1cc2c([nH]c3ccccc32)c(-c2ccc(OC)cc2)n1 | 8.34 µM

Tested on: LoVo
Assay: Antiproliferative activity against human LoVo cells after 48 hrs by MTT assay
Type: functional, cell-based
Conditions: not given

Row | IC50 | Compound
45 | 4.76 µM | CCCCN(Cc1ccc(C(=O)NO)cc1)C(=O)c1cc2c([nH]c3ccccc32)c(-c2ccc(OC)cc2)n1
46 | > 12.5 µM | CCN(Cc1ccc(C(=O)NO)cc1)C(=O)c1cc2c([nH]c3ccccc32)c(C)n1
47 | > 12.5 µM | CCCN(Cc1ccc(C(=O)NO)cc1)C(=O)c1cc2c([nH]c3ccccc32)c(C)n1
48 | > 12.5 µM | CCCCN(Cc1ccc(C(=O)NO)cc1)C(=O)c1cc2c([nH]c3ccccc32)c(C)n1
49 | 7.63 µM | CCCCN(Cc1ccc(C(=O)NO)cc1)C(=O)c1cc2c([nH]c3ccccc32)c(-c2cccc(OC)c2)n1
50 | > 12.5 µM | Cc1nc(C(=O)N(C)Cc2ccc(C(=O)NO)cc2)cc2c1[nH]c1ccccc12

Second part, the molecule before the results:

Row | Compound | IC50
51 | COc1ccc(-c2nc(C(=O)N(C)Cc3ccc(C(=O)NO)cc3)cc3c2[nH]c2ccccc23)cc1 | > 12.5 µM
52 | CCCN(Cc1ccc(C(=O)NO)cc1)C(=O)c1cc2c([nH]c3ccccc32)c(-c2cccc(OC)c2)n1 | 5.31 µM
53 | CCN(Cc1ccc(C(=O)NO)cc1)C(=O)c1cc2c([nH]c3ccccc32)c(-c2ccc(OC)cc2)n1 | 9.24 µM

Tested on: not listed separately
Assay: Half life in rat liver microsomes at 5 uM in presence of NADPH by LC-MS analysis
Conditions: not given

Row | Compound | half-life at 5 µM
54 | O=C(CCCCCCC(=O)Nc1ccccc1)NO [VORINOSTAT] | 44 min

Tested on: HCT-116
Assay: Antiproliferative activity against human HCT116 cells after 48 hrs by MTT assay
Type: functional, cell-based
Conditions: HCT-116, 48 h

Row | IC50 | Compound
55 | 3.02 µM | CCCCN(Cc1ccc(C(=O)NO)cc1)C(=O)c1cc2c([nH]c3ccccc32)c(-c2ccc(OC)cc2)n1
56 | > 12.5 µM | CCN(Cc1ccc(C(=O)NO)cc1)C(=O)c1cc2c([nH]c3ccccc32)c(C)n1
57 | 10.5 µM | CCCN(Cc1ccc(C(=O)NO)cc1)C(=O)c1cc2c([nH]c3ccccc32)c(C)n1
58 | > 12.5 µM | CCCCN(Cc1ccc(C(=O)NO)cc1)C(=O)c1cc2c([nH]c3ccccc32)c(C)n1
59 | 4.32 µM | CCCCN(Cc1ccc(C(=O)NO)cc1)C(=O)c1cc2c([nH]c3ccccc32)c(-c2cccc(OC)c2)n1
60 | > 12.5 µM | Cc1nc(C(=O)N(C)Cc2ccc(C(=O)NO)cc2)cc2c1[nH]c1ccccc12
61 | > 12.5 µM | CCCCN(Cc1ccc(C(=O)NO)cc1)C(=O)c1cc2c(cn1)[nH]c1ccccc12

Continued, molecule first:

Row | Compound | IC50
62 | CN(Cc1ccc(C(=O)NO)cc1)C(=O)c1cc2c(cn1)[nH]c1ccccc12 | > 12.5 µM
63 | CCN(Cc1ccc(C(=O)NO)cc1)C(=O)c1cc2c(cn1)[nH]c1ccccc12 | > 12.5 µM
64 | COc1ccc(-c2nc(C(=O)N(C)Cc3ccc(C(=O)NO)cc3)cc3c2[nH]c2ccccc23)cc1 | 9.76 µM
65 | CCCN(Cc1ccc(C(=O)NO)cc1)C(=O)c1cc2c(cn1)[nH]c1ccccc12 | > 12.5 µM
66 | CCCN(Cc1ccc(C(=O)NO)cc1)C(=O)c1cc2c([nH]c3ccccc32)c(-c2cccc(OC)c2)n1 | 2.96 µM
67 | CCN(Cc1ccc(C(=O)NO)cc1)C(=O)c1cc2c([nH]c3ccccc32)c(-c2ccc(OC)cc2)n1 | 6.07 µM

Tested on: HepG2
Assay: Induction of apoptosis in human HepG2 cells at 5 uM after 48 hrs by Annexin-V FITC/propidium iodide staining based flow cytometry relative to control
Type: functional
Conditions: not given
How it was run: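 HepG2 cells treated for 48 h with vehicle, compound at 1.0, 2.0 or 4.0 μM, or SAHA at 5.0 μM. Cells stained with FITC-annexin V/PI and analysed by flow cytometry. Percentage of apoptotic cells reported as mean ± SD of three independent experiments; significance tested versus control.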

Row | Compound | Activity
68 | O=C(CCCCCCC(=O)Nc1ccccc1)NO [VORINOSTAT] | 34.5%
